APP 5'UTR act: activates APP 5'UTR luciferase reporter; SH-SY5Y APP 5'UTR luciferase reporter, luminescence; zero percent = DMSO vehicle wells; 190,000 tested, 1% active; activation, % at 2 µM;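 active = activation above a set limit, based on mean plus 3 SD of controls, cut at about 140% in these data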
FLuc stim CS: firefly luciferase counter-screen for stimulation assays | P08659 | ATPlite luciferase biochemical, luminescence, 10 min; 0 = ATP-free wells, 1 = DMSO control | activation factor at 10 µM | 200,000 tested, under 10 active;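 active = luciferase activation factor, scaled between plate controls, of at least 2 with compound at 10 µM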
Target sequence (P08659 whole entry, looked up): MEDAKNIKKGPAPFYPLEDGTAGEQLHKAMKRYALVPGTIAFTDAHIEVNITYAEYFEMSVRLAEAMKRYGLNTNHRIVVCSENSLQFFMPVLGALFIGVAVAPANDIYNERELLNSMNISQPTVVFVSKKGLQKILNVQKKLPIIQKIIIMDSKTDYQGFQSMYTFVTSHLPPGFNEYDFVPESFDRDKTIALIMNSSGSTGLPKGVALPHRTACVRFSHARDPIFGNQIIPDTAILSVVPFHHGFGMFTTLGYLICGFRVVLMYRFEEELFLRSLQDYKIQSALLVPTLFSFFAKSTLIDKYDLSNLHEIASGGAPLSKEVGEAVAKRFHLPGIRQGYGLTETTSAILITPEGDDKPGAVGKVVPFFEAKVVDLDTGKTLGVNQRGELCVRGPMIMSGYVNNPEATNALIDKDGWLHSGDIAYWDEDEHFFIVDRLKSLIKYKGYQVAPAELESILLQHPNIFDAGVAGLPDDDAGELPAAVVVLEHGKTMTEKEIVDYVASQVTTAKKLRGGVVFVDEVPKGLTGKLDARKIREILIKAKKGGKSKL
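assay system = Luciferase/luciferin detection reagent, cell-free biochemical luciferase assay | also added = ATP substrate | times = 10 min post-reagent at room temperature | measured by = luminescence from luciferase reaction | measure = luciferase activation, seen as luminescence increase over controls | benchmarks = low control with PBS replacing ATP, high control enzyme plus ATP without compound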
STAT1 activator: activators of IFN-gamma induced STAT1 signaling. NIH 3T3 STAT1-luciferase reporter, luminescence; 100% = IFN-gamma alone, no compound. activation (% of control), % at 5.5 µM. 200,000 tested, 2.6% active;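 active = activation above the screen-wide mean activation plus 3 SD, cut at about 130% in these data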
APP 5UTR inh: APP translation inhibition; inhibition, % at 2 µM; SH-SY5Y APP 5'UTR-luciferase reporter, luminescence; 190,000 tested, 0.82% active;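 active = inhibition above a set limit, derived from the sample mean plus 3 SD, cut at about 45% in these data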
FLuc inhib CS: inhibits firefly luciferase, flagging false hits in luciferase inhibition screens; P08659; ATPLite firefly luciferase biochemical luminescence, 10 min; 200,000 tested, 1.5% active; inhibition, % at 10 µM;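 active = inhibition above about 50% when tested at 10 µM, limit read from the data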
NF-kB neuron act: raises NF-kB expression in human neuronal cells; NF-kB reporter expression; stronger effect = higher value; fold change at 12.5 µM; 190,000 tested, 1.6% active; in the data active = fold change above about 3.3
Of the large screens only hits and unclear results are named; the others gave an inactive call. Shown are actives, neighbours in structure and some others; about 4.8% of the full set was active somewhere.

O=C1C2C3C=CC(C4CC34)C2C(=O)N1/N=C/c1ccc([N+](=O)[O-])s1 (stereo not given)	none
C/C(CC(=O)NC1CCCCC1)=N\NC(=O)COc1ccc(C)cc1Br	none
Cc1ccc(-n2nc3cc(C)c(N)cc3n2)cc1	FLuc inhib CS 81, NF-kB neuron act 3.9
Cc1nc2ccccc2nc(=O)c1NNc1ccccc1	STAT1 activator 129.3
COc1ccc2nc(NC(=O)c3ccc(-n4nc(C)cc4C)cc3)sc2c1	none
O=C(Oc1ccccc1O)c1cccc2ccccc12	NF-kB neuron act 3.5
CN1CCN(c2ccc([N+](=O)[O-])cc2C(=O)c2ccccc2)CC1	none
Cc1ccc(-c2cc(C(=O)NC3=NCCS3)c3ccccc3n2)cc1C	FLuc inhib CS 65.1
CCOC(=O)COn1c(=O)c(=O)n(O)c2ccccc21	none
c1cn2cc(CSC3CCCCC3)nc2s1	STAT1 activator 134
CC1(C)CC(=O)C2=C(C1)N(c1ccc(F)cc1)C(=O)CC2c1ccsc1 (stereo not given)	none
CCCCC(=O)Nc1ccccc1C(C)C	none
O=C(Oc1c(CN2CCOCC2)cc(Cl)c2cccnc12)c1ccccc1F	APP 5UTR inh 75
Cc1[nH]n(C(C)(C)C)c(=O)c1Sc1ccc(Cl)cc1	none
O=C(Nc1cccc(Br)c1)c1ccc(OC2CSC2)cc1	APP 5'UTR act 149, FLuc inhib CS 58
CN(C)c1ccc(NC(=S)NC(=O)/C=C/c2ccc(Cl)cc2)cc1	STAT1 activator 142.1
O=C(N=Nc1c(O)[nH]c2ccc(Br)cc12)c1ccccc1-n1cccc1	APP 5UTR inh 91.6
COc1ccc(OC)c(Nc2nc(-c3cccs3)cs2)c1	none
O=[N+]([O-])c1cccnc1N1CCCCC1	none
CCOc1cc(CN2CCN(Cc3ccc(C)o3)C(CCO)C2)ccc1OC (stereo not given)	none
CC1(C)CC(=O)C(C=NCCN2CCNCC2)=C(O)C1	none
Cc1ccc(NC(=O)c2ccc(OC(=O)COc3ccc(Cl)c(C)c3)cc2)cc1	STAT1 activator 140
CCn1c(SCC(=O)N2CCc3ccccc3C2)nc2sc(C)c(C)c2c1=O	none
Cc1cccc(OCC(=O)Nc2ccc3c(c2)OCCO3)c1	FLuc inhib CS 54
CCNC(=O)N1c2ccc(OCC)cc2C(C)=CC1(C)C	none
Cc1ccc2nc(-c3ccc(NC(=O)CCS(=O)(=O)c4ccccc4)cc3)sc2c1	NF-kB neuron act 3.6
Cc1ccc(O)c(-c2cc(-c3cccc(F)c3)n[nH]2)c1	NF-kB neuron act 5.04
COc1ncccc1-c1nnn(-c2ccccc2)n1	APP 5'UTR act 158.4, STAT1 activator 148.9, FLuc inhib CS 53.8, NF-kB neuron act 4.75
CC(C)(C)c1cc(C(=O)N2CCN(c3ncccn3)CC2)ccn1	NF-kB neuron act 4.8
O=C(/C=C/c1ccc(N2CCCCC2)c([N+](=O)[O-])c1)c1ccc(O)cc1	STAT1 activator 143, NF-kB neuron act 3.8
COc1ccc(C(=O)OCc2csc(C)n2)c(O)c1	STAT1 activator 139
CC(C)(C)c1ccc(-c2noc(CCC(=O)NCC3CCCO3)n2)cc1 (stereo not given)	APP 5UTR inh 60, FLuc inhib CS 64
Cc1cccn2cc(-c3ccccc3)nc12	APP 5'UTR act 154.4, STAT1 activator 137.6, FLuc inhib CS 68.9, NF-kB neuron act 4.26
Cc1cc(C(=O)N/N=C/c2ccc(C)o2)c2ccccc2n1	APP 5UTR inh 72.8
O=C(Nc1nnc(SCC(=O)N2CCOCC2)s1)c1ccccc1	FLuc inhib CS 92
COc1ccccc1-c1nnc2n1N=C(c1ccc(O)c(O)c1)CS2	APP 5UTR inh 94.6, NF-kB neuron act 3.4
CCOC(=O)N1N=C(c2ccc(OC)cc2)CC1(O)C(F)(F)F (stereo not given)	APP 5'UTR act 171
Cc1ccc(-n2nnc(-c3cnc4ccccc4c3)n2)cc1	APP 5'UTR act 194.0, FLuc inhib CS 53.5, NF-kB neuron act 4.5
C/C(=N/OC(=O)c1ccc(F)cc1)c1ccc(C)cc1	FLuc inhib CS 70
CNS(=O)(=O)c1cccc(C(=O)Nc2cccnc2)c1	none
Cc1ccc(C)c(N2CCN(C(=O)c3ccc(CS(=O)(=O)c4ccccc4C)o3)CC2)c1	none
Cc1cc(OCc2cn3cccnc3n2)ccc1Cl	STAT1 activator 131
Cc1c(OCc2nn[nH]n2)ccc2c3c(c(=O)oc12)CCCC3	none
COC(=O)c1ccc(CN2CCN(C3CCCC3)C(CCO)C2)cc1 (stereo not given)	none (no result: NF-kB neuron act)
Cn1cc(/C=C2/SC(=O)N(c3ccccc3)C2=O)c2ccccc21	STAT1 activator 132
Cc1ccc(-c2nc3ccsc3c(=O)[nH]2)cc1	APP 5'UTR act 198.5, FLuc inhib CS 74.8
COc1ccc(/C=N/Nc2ncccc2[N+](=O)[O-])c(OC)c1	APP 5'UTR act 137.3, FLuc inhib CS 62.9, NF-kB neuron act 7.93
COc1ccc(/C=N/N2CCN(C3c4ccccc4-c4ccccc43)CC2)cc1O	none
CC(C)c1ccc(NC(=O)c2cccc(Br)c2)cc1	STAT1 activator 140.3
O=C(/C=C/c1ccccc1)OCc1cncs1	STAT1 activator 129
COc1ccc(-c2csc3ncn(CC(=O)N4CCOCC4)c(=O)c23)cc1	none
COc1cc(NC(=O)CCc2ccccc2)nc(OC)n1	none
CCCC(=O)Nc1nc2ccc(OCC)cc2s1	STAT1 activator 150, NF-kB neuron act 4.3
Cn1cc(/C=C2\SC(=S)N(NC(=O)c3ccccc3)C2=O)c2ccccc21	none
Cc1ccc(-c2cn(-c3ccccc3)c(SCC(=O)NC3CCS(=O)(=O)C3)n2)cc1C (stereo not given)	STAT1 activator 136
CSc1nc2ccc(NC(=O)C3CCCO3)cc2s1 (stereo not given)	STAT1 activator 132
Clc1ccc(CSc2nc3ccncc3[nH]2)cc1	APP 5'UTR act 147, FLuc inhib CS 97, NF-kB neuron act 7.5
COc1ccc2c(c1)C(C)=CC(C)(C)N2S(=O)(=O)c1ccc(C)cc1	APP 5UTR inh 84
CC1CCc2nc(NC(=O)Nc3ccc4c(c3)OCO4)sc2C1 (stereo not given)	FLuc inhib CS 53.3
O=c1[nH]c2ccc(S(=O)(=O)N3CCC(Cc4ccccc4)CC3)cc2o1	none
O=C(Cc1ccccc1)Nc1ccc(-c2nnc(-c3ccco3)o2)cc1	none
CCOC(=O)c1ccc(NC(=O)C2C3CCC(C3)C2C(=O)O)cc1 (stereo not given)	none
CNC(=O)c1cc(Cl)c(OC)c(OC)c1	none
O=C1CCCCC1Sc1nnc(-c2ccc3c(c2)OCO3)o1 (stereo not given)	APP 5'UTR act 177.6, FLuc inhib CS 88.9
O=C(NC1=NCCS1)c1cc(-c2ccc(F)cc2)nc2ccccc12	none
Cn1cc(CC(=O)Nc2cccc(C#N)c2)c2ccccc21	none
Cc1cnc(NC(=O)c2ccc3c(c2)C(=O)N(Cc2ccco2)C3=O)s1	none
O=C(N/N=C/c1cccnc1)c1[nH]ncc1Br	none
Cc1ccc(C=C2C(=O)c3ccccc3C2=O)o1	FLuc inhib CS 84
